{"source": "ChEMBL document CHEMBL4196017", "about": "“Design, synthesis and identification of silicon-containing HCV NS5A inhibitors with pan-genotype activity” (Eur J Med Chem, 2018)", "key": {"[1]": {"assay": "Metabolic stability in human liver microsomes assessed as parent compound remaining at 0.2 uM preincubated for 5 mins followed by NADPH addition measured up to 60 mins by UPLC-MS/MS analysis", "assay_type": "ADME, microsome", "details": "read-out: Stability", "how_it_was_run": "(§1)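 Pooled mouse, rat or human liver microsomes 0.2 mg/mL with 1 mM NADPH, 5 mM MgCl2, 100 mM potassium phosphate pH 7.4 and 0.2 µM compound; 5-min preincubation at 37 °C, NADPH start, sampled at 5, 15, 30, 60 min; ice-cold acetonitrile stop; UPLC-MS/MS; percent parent remaining at 60 min.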"}, "[2]": {"target": "T1, Nonstructural protein 5A (Hepatitis C virus) (UniProt Q5L478)", "T1 sequence (whole entry)": "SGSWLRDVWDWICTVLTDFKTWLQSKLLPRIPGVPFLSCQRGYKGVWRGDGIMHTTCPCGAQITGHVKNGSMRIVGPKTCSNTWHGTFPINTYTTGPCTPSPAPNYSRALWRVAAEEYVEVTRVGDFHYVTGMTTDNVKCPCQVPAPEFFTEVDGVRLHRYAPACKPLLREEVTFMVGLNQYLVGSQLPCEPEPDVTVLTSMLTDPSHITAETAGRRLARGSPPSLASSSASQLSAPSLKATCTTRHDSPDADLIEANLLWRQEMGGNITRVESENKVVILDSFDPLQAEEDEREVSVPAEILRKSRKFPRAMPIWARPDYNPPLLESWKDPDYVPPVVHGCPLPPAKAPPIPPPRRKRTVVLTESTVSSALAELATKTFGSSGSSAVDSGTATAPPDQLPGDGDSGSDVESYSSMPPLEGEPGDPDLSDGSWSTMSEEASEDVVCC", "assay": "Potency index, ratio of ombitasvir IC50 to compound IC50 for inhibition of NS5A in HCV genotype 3a infected in human HuH7 replicon cells expressing HCV genotype 1b chimeric replicon", "assay_type": "cell-based", "details": "Hepatitis C virus subtype 3a"}, "[3]": {"assay": "AUC (0 to t) in mouse at 10 mg/kg, ig administered as single dose by UPLC-MS/MS analysis", "assay_type": "ADME, organism-based", "details": "in vivo, po", "how_it_was_run": "(§2)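 Adult male mice (12 h light-dark, 22 °C, 55% humidity) fasted 12 h with free water, then given a single 10 mg/kg intragastric dose; plasma concentrations by UPLC-MS/MS; PK parameters calculated by software.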"}, "[4]": {"assay": "Cmax in mouse at 10 mg/kg, ig administered as single dose by UPLC-MS/MS analysis", "assay_type": "ADME, organism-based", "parameters": "dose 10 mg/kg, route intragastric", "details": "in vivo, po", "how_it_was_run": "as §2"}, "[5]": {"assay": "Metabolic stability in rat liver microsomes assessed as parent compound remaining at 0.2 uM preincubated for 5 mins followed by NADPH addition measured up to 60 mins by UPLC-MS/MS analysis", "assay_type": "ADME, microsome", "details": "read-out: Stability", "how_it_was_run": "as §1"}, "[6]": {"assay": "Half life in mouse at 10 mg/kg, ig administered as single dose by UPLC-MS/MS analysis", "assay_type": "ADME, organism-based", "details": "in vivo, po", "how_it_was_run": "as §2"}, "[7]": {"target": "T1, Nonstructural protein 5A (Hepatitis C virus)", "assay": "Potency index, ratio of ombitasvir IC50 to compound IC50 for inhibition of NS5A in HCV genotype 6a infected in human HuH7 replicon cells expressing HCV genotype 1b chimeric replicon", "assay_type": "cell-based", "details": "Hepatitis C virus subtype 6a"}, "[8]": {"assay": "Metabolic stability in mouse liver microsomes assessed as parent compound remaining at 0.2 uM preincubated for 5 mins followed by NADPH addition measured up to 60 mins by UPLC-MS/MS analysis", "assay_type": "ADME, microsome", "details": "read-out: Stability", "how_it_was_run": "as §1"}, "[9]": {"assay": "Tmax in mouse at 10 mg/kg, ig administered as single dose by UPLC-MS/MS analysis", "assay_type": "ADME, organism-based", "details": "in vivo, po", "how_it_was_run": "as §2"}}}
{"compound": "COC(=O)N[C@H](C(=O)N1CCC[C@H]1C(=O)Nc1ccc([C@@H]2CC[C@@H](c3ccc(NC(=O)[C@@H]4CCCN4C(=O)[C@@H](NC(=O)OC)C(C)C)cc3)N2c2ccc([Si](C)(C)C(C)(C)C)cc2)cc1)C(C)C", "values": [{"measurement": "remaining at 1 h, 0.2 µM", "setting": "[1]", "value": 84.3, "unit": "%"}, {"measurement": "Ratio IC50", "setting": "[2]", "value": 7.2}, {"measurement": "AUC(0-t)", "setting": "[3]", "value": 3520, "unit": "ng·h/mL"}, {"measurement": "Cmax", "setting": "[4]", "value": 211, "unit": "ng/mL"}, {"measurement": "remaining at 1 h, 0.2 µM", "setting": "[5]", "value": 87, "unit": "%"}, {"measurement": "half-life", "setting": "[6]", "value": 34.7, "unit": "h"}, {"measurement": "Ratio IC50", "setting": "[7]", "value": 3.7}, {"measurement": "remaining at 1 h, 0.2 µM", "setting": "[8]", "value": 92.1, "unit": "%"}, {"measurement": "Tmax", "setting": "[9]", "value": 3, "unit": "h"}]}
{"compound": "COC(=O)N[C@H](C(=O)N1CCC[C@H]1C(=O)Nc1ccc([C@@H]2CC[C@@H](c3ccc(NC(=O)[C@@H]4CCCN4C(=O)[C@@H](NC(=O)OC)C(C)C)cc3)N2c2ccc([Si](C)(C)C)cc2)cc1)C(C)C", "values": [{"measurement": "remaining at 1 h, 0.2 µM", "setting": "[1]", "value": 99.2, "unit": "%"}, {"measurement": "Ratio IC50", "setting": "[2]", "value": 2.3}, {"measurement": "AUC(0-t)", "setting": "[3]", "value": 2910, "unit": "ng·h/mL"}, {"measurement": "Cmax", "setting": "[4]", "value": 262, "unit": "ng/mL"}, {"measurement": "remaining at 1 h, 0.2 µM", "setting": "[5]", "value": 101, "unit": "%"}, {"measurement": "half-life", "setting": "[6]", "value": 8.8, "unit": "h"}, {"measurement": "Ratio IC50", "setting": "[7]", "value": 2.4}, {"measurement": "remaining at 1 h, 0.2 µM", "setting": "[8]", "value": 93.3, "unit": "%"}, {"measurement": "Tmax", "setting": "[9]", "value": 3, "unit": "h"}]}
